HUVEC inhibit: blocks proliferation of human endothelial cells; viability, % at 10 µM (by protocol); AID 648; 1.1% of 86,000 active; HUVEC proliferation, CellTiter-Glo luminescence, 72 h; stronger effect = lower value;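 active = viability at or below 30%; inactive = viability above 30%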;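 also: 100% = median luminescence of DMSO-only cell control wells on each plate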
PTEN del growth: suppresses growth of cells with PTEN deletion. HCT116 PTEN-null viability, CellTiter-Glo, 60 h; stronger effect = lower value. viability, % at 10 µM. 1.2% of 140,000 active;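 active = viability at or below a set limit, 4 SD under the median of all tested compounds, cut at about 3.7% in these data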;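 also: PTEN knockout HCT116 line with beta catenin targeted HCT116 as companion control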
H69AR growth 86K: growth inhibitors of human H69AR lung tumor cells; H69AR lung tumor viability, ATP luminescence, 72 h; stronger effect = lower value; viability, % at 10 µM; 6% of 85,000 active;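 active = viability at or below 40%; inactive = viability above 40%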;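 also: multidrug resistant small cell line overexpressing MRP-1 efflux transporter; 100% = mean luminescence of untreated control wells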
Fibroblast inh: blocks proliferation of human lung fibroblasts; LL 47 human lung fibroblast viability, ATP luminescence; stronger effect = lower value; viability, % at 10 µM; 1.1% of 85,000 active; AID 719;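 active = viability at or below 50% in the single dose screen; inactive = viability above 50%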;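 also: compound exposure lasted 72 h before the ATP readout; 100% = median luminescence of untreated cell-only wells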
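Times – overnight cell rest, 72 h compound treatment at 37 °C · Test system – human lung fibroblast line LL 47, low passage · Amount – 1,150 cells in each well · Controls – cell-only wells, no compound · Doses – 0.1% DMSO in all compound wells · Measured by – CellTiter-Glo luminescence · Buffer or medium – IMEM plus 15% FBS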
HCT116 bCat-KO: beta-catenin-lacking colon tumor cell growth suppression; HCT116 beta-catenin knockout viability, CellTiter-Glo, 60 h; stronger effect = lower value; viability, % at 10 µM; 1.5% of 140,000 active;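 active = viability at or under a set limit, the compound median less 4 SD, cut at about 6% in these data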;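 also: 0% = Hyamine 1622 control at 20 µM and 100% = untreated cell control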
Active calls of the source: *. Shown is part of a subset that was picked to be rich in hits.

Results for Cc1ccc(S(=O)(=O)N2CCN(C(=O)CSc3ncc(C(F)(F)F)cc3Cl)CC2)cc1 ?
HUVEC inhibit: 76.7; PTEN del growth: 45.0; H69AR growth 86K: 6.2*; Fibroblast inh: 88.8; HCT116 bCat-KO: 51.0

Results for COc1ccc(S(=O)(=O)/N=C2/C=CC(=O)C(C)=C2C)cc1 ?
PTEN del growth: 100.6; HCT116 bCat-KO: 98.2

How did Cc1c(CCOC(=O)CC23CC4CC(CC(C4)C2)C3)sc[n+]1CC(=O)c1ccc(Br)cc1 do in these assays?
HUVEC inhibit: 2.2*; PTEN del growth: 7.5; H69AR growth 86K: 1.3*; Fibroblast inh: 26.4*; HCT116 bCat-KO: 4.8*

Results for COc1ccc(NC(=O)NCCN2CCN(c3cccc(Cl)c3)CC2)cc1 ?
HUVEC inhibit: 93.3; PTEN del growth: 99.5; H69AR growth 86K: 86.9; Fibroblast inh: 103.9; HCT116 bCat-KO: 82.9

Results for CCS(=O)(=O)CCSc1nc2ccccc2s1 ?
HUVEC inhibit: 87.2; PTEN del growth: 103.3; H69AR growth 86K: 92.9; Fibroblast inh: 98.0; HCT116 bCat-KO: 98.8

How did COc1ccc2nc(Nc3nc(CSc4nnnn4-c4ccccc4)cc(=O)[nH]3)nc(C)c2c1 do in these assays?
HUVEC inhibit: 3.0*; PTEN del growth: 2.0*; H69AR growth 86K: 1.7*; Fibroblast inh: 94.6; HCT116 bCat-KO: 1.8*

Results for COc1ccc(Cc2ccc(OC)c(N)c2)cc1N ?
HUVEC inhibit: 81.9; PTEN del growth: 101.1; H69AR growth 86K: 29.5*; Fibroblast inh: 95.1; HCT116 bCat-KO: 84.2

How did O=C(Nc1ccc2nn(-c3ccccc3)nc2c1)c1ccc(Br)o1 do in these assays?
HUVEC inhibit: 57.2; PTEN del growth: 93.3; H69AR growth 86K: 29.6*; Fibroblast inh: 74.1; HCT116 bCat-KO: 74.2

How did c1ccc(-c2nc(NCc3ccco3)c3ccccc3n2)nc1 do in these assays?
HUVEC inhibit: 48.4; PTEN del growth: 7.7; H69AR growth 86K: 16.0*; Fibroblast inh: 55.4; HCT116 bCat-KO: 8.3

What do the screens show for `Clc1ccc(-n2ncc3c(NCc4ccco4)ncnc32)cc1`?
HUVEC inhibit: 75.0; PTEN del growth: 48.8; H69AR growth 86K: 11.7*; Fibroblast inh: 80.4; HCT116 bCat-KO: 46.1

How did O=C(NCc1ccco1)Nc1ccc(Br)cc1 do in these assays?
HUVEC inhibit: 94.9; PTEN del growth: 93.0; H69AR growth 86K: 91.3; Fibroblast inh: 98.3; HCT116 bCat-KO: 97.4

Results for Cc1ccc(S(=O)(=O)/N=C2\C(=O)c3ccccc3C([O-])=C2n2cc[n+](CCC(C)C)c2)cc1 ?
HUVEC inhibit: 4.4*; PTEN del growth: 6.0; H69AR growth 86K: 42.2; Fibroblast inh: 44.2*; HCT116 bCat-KO: 3.7*

How did O=C(Nc1ccc(N2CCN(C(=O)c3ccco3)CC2)c(Cl)c1)c1cc2ccccc2o1 do in these assays?
HUVEC inhibit: 7.9*; PTEN del growth: 3.2*; H69AR growth 86K: 36.8*; Fibroblast inh: 43.4*; HCT116 bCat-KO: 2.8*

What do the screens show for `Cc1nc2c3ccccc3nc(SCC(=O)N3CC(C)CC(C)C3)n2n1` (centres undefined)?
HUVEC inhibit: 80.4; PTEN del growth: 97.2; H69AR growth 86K: 20.3*; Fibroblast inh: 96.6; HCT116 bCat-KO: 103.1

How did Cc1nn(-c2ccc(F)cc2)c(C)c1NS(=O)(=O)c1ccc(Cl)cc1 do in these assays?
HUVEC inhibit: 29.7*; PTEN del growth: 83.9; H69AR growth 86K: 75.0; Fibroblast inh: 87.5; HCT116 bCat-KO: 80.3

Results for Cc1ccc2c(c1)c1c3n2CCN(C(=O)CN2CCN(C)CC2)C3CCC1 (centres undefined) ?
HUVEC inhibit: 22.8*; PTEN del growth: 0.8*; H69AR growth 86K: 92.0; Fibroblast inh: 62.9; HCT116 bCat-KO: 1.0*

How did O=C(/C=C/c1ccc([N+](=O)[O-])cc1)NCc1cccnc1 do in these assays?
PTEN del growth: 81.5; HCT116 bCat-KO: 96.8

Results for CCCCCCCC(=O)NNC(=O)CC(=O)Nc1ccccc1C(=O)O ?
PTEN del growth: 92.0; HCT116 bCat-KO: 92.9

What do the screens show for `Cc1cc(O)c(-c2cc(C(=O)Nc3ccc(S(=O)(=O)N4CCOCC4)cc3)[nH]n2)cc1C`?
HUVEC inhibit: 45.4; PTEN del growth: 8.6; H69AR growth 86K: 33.0*; Fibroblast inh: 48.6*; HCT116 bCat-KO: 15.2

How did CC(C)N1CCc2c(sc(NC(=O)c3ccc(S(=O)(=O)N4CCOCC4)cc3)c2C#N)C1 do in these assays?
HUVEC inhibit: 69.1; PTEN del growth: 83.7; H69AR growth 86K: 97.7; Fibroblast inh: 85.0; HCT116 bCat-KO: 78.6

How did O=[N+]([O-])/C=C/c1cn(Cc2ccc(Cl)cc2)c2ccccc12 do in these assays?
PTEN del growth: 1.9*; HCT116 bCat-KO: 10.4

Assay outcomes (PubChem BioAssay)
